Measurements taken from ChEMBL document CHEMBL6115024 (J Med Chem, 2025).
Calls of active or inactive are those of the source. The calls are words filed in the database; no cut-off is given here.

Columns and labels:
[1] = target: T1, Glucagon-like peptide 1 receptor (Homo sapiens, UniProt P43220); assay: Agonist activity at GLP-1 receptor (unknown origin) overexpressed in CHO-K1 cells assessed as cAMP production incubated for 30 mins by HitHunter cAMP assay; format: functional, cell-based
[2] = target: T1, Glucagon-like peptide 1 receptor; assay: Agonist activity at GLP-1 receptor (unknown origin) overexpressed in CHO-K1 cells assessed as cAMP production incubated for 30 mins in presence of HSA by HitHunter cAMP assay; format: functional, cell-based
[3] = target: Albumin (Homo sapiens, UniProt P02768); assay: Binding affinity to CM5-chip immobilized human serum albumin assessed as fold change in equilibrium association constant by SPR analysis relative to semaglutide
[4] = system: Mus musculus; assay: Induction of glycemic control in db/db mouse assessed as reduction in large lipid droplets in liver at 10 to 30 nmol/kg, sc treated for 8 weeks administered on every 2 days by H and E staining based analysis; format: functional, organism-based; details: dose 10-30 nmol/kg
How it was run: (§1)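 After 8 weeks of sc dosing (10 or 30 nmol/kg every 2 days) of db/db mice, liver and iWAT fixed in 4% paraformaldehyde, paraffin-embedded, sectioned and H&E stained; adipocyte area and diameter distributions and liver steatosis, hypertrophy, ballooning scored.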

[5] = system: Mus musculus; assay: Induction of glycemic control in diet-induced obese C57BL/6 mouse assessed as decrease in total cholesterol level at 100 nmol/kg, sc treated for 40 days administered on every 4 days; format: functional, organism-based; details: time 40.0 day
How it was run: (§2)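 Male C57BL/6 mice fed 45% kcal fat diet from 6 to 18–20 weeks old, kept on diet, given sc PBS (100 μL) or 3–100 nmol/kg every 4 days for 40 days; glucose monitored; body weight, composition, blood chemistry and H&E histology of fixed liver and iWAT assessed post-treatment.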

[6] = system: Mus musculus; assay: Effect on liver weight in db/db mouse at 10 to 30 nmol/kg, sc treated for 8 weeks administered on every 2 days; format: functional, organism-based; details: dose 10-30 nmol/kg
How it was run: (§3)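 db/db mice dosed sc with PBS or 10 or 30 nmol/kg every 2 days for 8 weeks; body weight, food and water intake recorded every 2 days; on day 59 heart, liver, iWAT and BAT excised and weighed; mean ± SEM, ANOVA with multiple comparisons.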

[7] = system: Mus musculus; assay: Induction of glycemic control in db/db mouse assessed as reduction in blood glucose level at 30 nmol/kg, sc measured after 48 hrs; format: functional, organism-based
[8] = system: Pancreatic islet; assay: Induction of insulin secretion in C57BL6/J mouse pancreatic islet at 10 to 100 nM incubated for 24 hrs in presence of 2.5 mM glucose by ELISA; format: functional, cell-based; details: dose 10-100 nM
[9] = system: Mus musculus; assay: Induction of glycemic control in db/db mouse assessed as reduction in macrovesicular steatosis in liver at 10 to 30 nmol/kg, sc treated for 8 weeks administered on every 2 days by H and E staining based analysis; format: functional, organism-based; details: dose 10-30 nmol/kg; how it was run: as §1
[10] = system: Mus musculus; assay: Effect on brown adipose tissue weight in db/db mouse at 10 to 30 nmol/kg, sc treated for 8 weeks administered on every 2 days; format: functional, organism-based; details: dose 10-30 nmol/kg; how it was run: as §3
[11] = system: Mus musculus; assay: Induction of glycemic control in db/db mouse assessed as reduction in blood glucose level administered subcutaneously measured upto 120 hrs; format: functional, organism-based; details: dose 1-100 nmol/kg, route sc
[12] = system: Mus musculus; assay: Induction of glycemic control in diet-induced obese C57BL/6 mouse assessed as reduction in fat mass at 3 to 100 nmol/kg, sc treated for 40 days administered on every 4 days; format: functional, organism-based; details: dose 3-100 nmol/kg, time 40.0 day; how it was run: as §2
[13] = system: Mus musculus; assay: Induction of glycemic control in diet-induced obese C57BL/6 mouse assessed as increase in proportion of small adipocytes at 3 to 100 nmol/kg, sc treated for 40 days administered on every 4 days by H and E staining based analysis; format: functional, organism-based; details: dose 3-100 nmol/kg, time 40.0 day; how it was run: as §2
[14] = system: Mus musculus; assay: Blood glucose lowering effect in db/db mouse assessed as blood glucose level at 30 nmol/kg, sc treated for 8 weeks administered on every 2 days (reference value: 17 to 30 mmol/L); format: functional
[15] = system: Mus musculus; assay: Induction of glycemic control in db/db mouse assessed as reduction in proportion of iWAT weight to total body weight at 10 to 30 nmol/kg, sc treated for 8 weeks administered on every 2 days; format: functional, organism-based; details: dose 10-30 nmol/kg; how it was run: as §3
[16] = system: Mus musculus; assay: Induction of glycemic control in db/db mouse assessed as reduction in microvesicular steatosis in liver at 10 to 30 nmol/kg, sc treated for 8 weeks administered on every 2 days by H and E staining based analysis; format: functional, organism-based; details: dose 10-30 nmol/kg; how it was run: as §1
[17] = system: Mus musculus; assay: Induction of glycemic control in db/db mouse assessed as reduction in polyphagia at 10 to 30 nmol/kg, sc treated for 8 weeks administered on every 2 days; format: functional, organism-based; details: dose 10-30 nmol/kg; how it was run: as §3
[18] = system: Mus musculus; assay: Effect on ALT level in diet-induced obese C57BL/6 mouse at 3 to 100 nmol/kg, sc treated for 40 days administered on every 4 days; format: functional, organism-based; details: dose 3-100 nmol/kg, time 40.0 day
[19] = system: Mus musculus; assay: Induction of glycemic control in diet-induced obese C57BL/6 mouse assessed as decrease in proportion of large adipocytes at 3 to 100 nmol/kg, sc treated for 40 days administered on every 4 days by H and E staining based analysis; format: functional, organism-based; details: dose 3-100 nmol/kg, time 40.0 day; how it was run: as §2
[20] = system: Mus musculus; assay: Induction of glycemic control in db/db mouse assessed as reduction in blood glucose level at 1 to 100 nmol/kg, sc measured upto 120 hrs; format: functional, organism-based
How it was run: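 db/db mice, three per dose group, got a single sc dose of 1, 3, 10, 30 or 100 nmol/kg, with a PBS control. Blood glucose was measured before dosing and at multiple time points after. EC50 was derived from the dose–response profiles by nonlinear regression. Mean ± SEM.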

[21] = system: Mus musculus; assay: Induction of glycemic control in db/db mouse assessed as reduction in hepatocyte ballooning at 10 to 30 nmol/kg, sc treated for 8 weeks administered on every 2 days by H and E staining based analysis; format: functional, organism-based; details: dose 10-30 nmol/kg; how it was run: as §1
[22] = system: Mus musculus; assay: Inhibition of fatty liver in GAN-DIO-NASH C57BL/6JNarl mouse assessed as improvement in liver health at 30 nmol/kg, sc qd for 70 days; format: functional, organism-based; details: time 70.0 day
How it was run: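 Male GAN-DIO-NASH mice on GAN diet dosed daily with PBS or 5–30 nmol/kg for 10 weeks; body weight, fat mass and ALT on days 0 and 70, liver H&E at 20×, liver triglycerides post-treatment; mean ± SEM, ANOVA or Student's t test.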

[23] = system: Mus musculus; assay: Induction of glycemic control in db/db mouse assessed as reduction in polydipsia at 10 to 30 nmol/kg, sc treated for 8 weeks administered on every 2 days; format: functional, organism-based; details: dose 10-30 nmol/kg; how it was run: as §3
[24] = system: Mus musculus; assay: Effect on heart weight in db/db mouse at 10 to 30 nmol/kg, sc treated for 8 weeks administered on every 2 days; format: functional, organism-based; details: dose 10-30 nmol/kg; how it was run: as §3
[25] = system: Mus musculus; assay: Induction of glycemic control in db/db mouse assessed as reduction in […] in liver at 10 to 30 nmol/kg, sc treated for 8 weeks administered on every 2 days by H and E staining based analysis; format: functional, organism-based; details: dose 10-30 nmol/kg
[26] = system: Mus musculus; assay: Induction of glycemic control in diet-induced obese C57BL/6 mouse assessed as increase in lean mass at 3 to 100 nmol/kg, sc treated for 40 days administered on every 4 days; format: functional, organism-based; details: dose 3-100 nmol/kg, time 40.0 day; how it was run: as §2
[27] = system: Mus musculus; assay: Induction of glycemic control in diet-induced obese C57BL/6 mouse assessed as reduction in blood glucose level at 30 nmol/kg, sc treated for 40 days administered on every 4 days relative to control; format: functional, organism-based; details: time 40.0 day

T1 sequence (P43220 whole entry): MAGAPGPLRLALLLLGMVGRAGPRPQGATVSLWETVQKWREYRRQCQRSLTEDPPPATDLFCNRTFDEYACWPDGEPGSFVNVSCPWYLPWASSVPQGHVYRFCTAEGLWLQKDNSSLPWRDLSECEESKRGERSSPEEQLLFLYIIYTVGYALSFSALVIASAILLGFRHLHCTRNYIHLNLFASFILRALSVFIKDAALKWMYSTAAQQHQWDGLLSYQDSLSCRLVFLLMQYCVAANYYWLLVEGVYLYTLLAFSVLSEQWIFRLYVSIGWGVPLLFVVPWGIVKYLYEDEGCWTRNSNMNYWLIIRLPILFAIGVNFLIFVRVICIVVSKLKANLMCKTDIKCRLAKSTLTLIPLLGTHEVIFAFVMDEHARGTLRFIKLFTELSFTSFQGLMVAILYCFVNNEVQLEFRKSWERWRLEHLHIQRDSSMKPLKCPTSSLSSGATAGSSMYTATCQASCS
Albumin, sequence (P02768 whole entry): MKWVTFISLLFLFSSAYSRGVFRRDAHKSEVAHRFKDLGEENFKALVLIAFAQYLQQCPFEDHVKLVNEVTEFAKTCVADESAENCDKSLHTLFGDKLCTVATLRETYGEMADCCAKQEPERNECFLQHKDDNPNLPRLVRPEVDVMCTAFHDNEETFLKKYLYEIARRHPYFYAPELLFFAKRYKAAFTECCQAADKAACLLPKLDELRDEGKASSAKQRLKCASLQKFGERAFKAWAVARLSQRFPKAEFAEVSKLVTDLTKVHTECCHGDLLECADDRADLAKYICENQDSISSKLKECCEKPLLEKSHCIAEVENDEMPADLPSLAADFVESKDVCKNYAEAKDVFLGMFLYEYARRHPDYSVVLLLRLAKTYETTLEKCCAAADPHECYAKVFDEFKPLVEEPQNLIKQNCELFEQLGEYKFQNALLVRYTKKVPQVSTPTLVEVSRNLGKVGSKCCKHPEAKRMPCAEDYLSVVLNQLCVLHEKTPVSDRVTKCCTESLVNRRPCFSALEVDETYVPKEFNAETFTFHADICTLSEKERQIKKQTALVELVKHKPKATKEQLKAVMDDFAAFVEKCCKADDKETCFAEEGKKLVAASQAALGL

## CCCCCCCCCCCCCCCC(=O)N[C@@H](CCC(=O)NCCCC[C@@H](NC(=O)CCOCCOCCOCCOCCNC(=O)CCc1cn(CC(=O)N[C@@H](CCC(=O)NCCCC[C@H](NC(=O)[C@H](C)NC(=O)[C@H](C)NC(=O)[C@H](CCC(N)=O)NC(=O)CNC(=O)[C@H](CCC(=O)O)NC(=O)[C@H](CC(C)C)NC(=O)[C@H](Cc2ccc(O)cc2)NC(=O)[C@H](CO)NC(=O)[C@H](CO)NC(=O)[C@@H](NC(=O)[C@H](CC(=O)O)NC(=O)[C@H](CO)NC(=O)[C@@H](NC(=O)[C@H](Cc2ccccc2)NC(=O)[C@@H](NC(=O)CNC(=O)[C@H](CCC(=O)O)NC(=O)C(C)(C)NC(=O)[C@@H](N)Cc2cnc[nH]2)[C@@H](C)O)[C@@H](C)O)C(C)C)C(=O)N[C@@H](CCC(=O)O)C(=O)N[C@@H](Cc2ccccc2)C(=O)N[C@H](C(=O)N[C@@H](C)C(=O)N[C@@H](Cc2c[nH]c3ccccc23)C(=O)N[C@@H](CC(C)C)C(=O)N[C@H](C(=O)N[C@@H](CCCNC(=N)N)C(=O)NCC(=O)N[C@@H](CCCNC(=N)N)C(=O)NCC(=O)O)C(C)C)[C@@H](C)CC)C(=O)O)nn1)C(=O)NCCOCCOCCOCCOCCC(=O)N[C@H](CCCCNC(=O)CC[C@@H](NC(=O)CCCCCCCCCCCCCCCCC(=O)O)C(=O)O)C(=O)O)C(=O)O
[1]
  EC50: 0.92 nM
[2]
  EC50: 43.3 nM

## CCCCCCCCCCCCCCCC(=O)N[C@@H](CCC(=O)NCCCC[C@H](NC(=O)CCOCCOCCOCCOCCNC(=O)CCc1cn(CC(=O)N[C@@H](CCC(=O)NCCCC[C@H](NC(=O)[C@H](C)NC(=O)[C@H](C)NC(=O)[C@H](CCC(N)=O)NC(=O)CNC(=O)[C@H](CCC(=O)O)NC(=O)[C@H](CC(C)C)NC(=O)[C@H](Cc2ccc(O)cc2)NC(=O)[C@H](CO)NC(=O)[C@H](CO)NC(=O)[C@@H](NC(=O)[C@H](CC(=O)O)NC(=O)[C@H](CO)NC(=O)[C@@H](NC(=O)[C@H](Cc2ccccc2)NC(=O)[C@@H](NC(=O)CNC(=O)[C@H](CCC(=O)O)NC(=O)[C@H](C)NC(=O)[C@@H](N)Cc2cnc[nH]2)[C@@H](C)O)[C@@H](C)O)C(C)C)C(=O)N[C@@H](CCC(=O)O)C(=O)N[C@@H](Cc2ccccc2)C(=O)N[C@H](C(=O)N[C@@H](C)C(=O)N[C@@H](Cc2c[nH]c3ccccc23)C(=O)N[C@@H](CC(C)C)C(=O)N[C@H](C(=O)N[C@@H](CCCNC(=N)N)C(=O)NCC(=O)N[C@@H](CCCNC(=N)N)C(=O)NCC(=O)O)C(C)C)[C@@H](C)CC)C(=O)O)nn1)C(=O)NCCOCCOCCOCCOCCC(=O)N[C@@H](CCCCNC(=O)CC[C@H](NC(=O)CCCCCCCCCCCCCCC)C(=O)O)C(=O)OC)C(=O)O
[3]
  fold change (FC): 8

## CC[C@H](C)[C@H](NC(=O)[C@H](Cc1ccccc1)NC(=O)[C@H](CCC(=O)O)NC(=O)[C@H](CCCCNC(=O)COCCOCCNC(=O)COCCOCCNC(=O)CC[C@H](NC(=O)CCCCCCCCCCCCCCCCC(=O)O)C(=O)O)NC(=O)[C@H](C)NC(=O)[C@H](C)NC(=O)[C@H](CCC(N)=O)NC(=O)CNC(=O)[C@H](CCC(=O)O)NC(=O)[C@H](CC(C)C)NC(=O)[C@H](Cc1ccc(O)cc1)NC(=O)[C@H](CO)NC(=O)[C@H](CO)NC(=O)[C@@H](NC(=O)[C@H](CC(=O)O)NC(=O)[C@H](CO)NC(=O)[C@@H](NC(=O)[C@H](Cc1ccccc1)NC(=O)[C@@H](NC(=O)CNC(=O)[C@H](CCC(=O)O)NC(=O)C(C)(C)NC(=O)[C@@H](N)Cc1cnc[nH]1)[C@@H](C)O)[C@@H](C)O)C(C)C)C(=O)N[C@@H](C)C(=O)N[C@@H](Cc1c[nH]c2ccccc12)C(=O)N[C@@H](CC(C)C)C(=O)N[C@H](C(=O)N[C@@H](CCCNC(=N)N)C(=O)NCC(=O)N[C@@H](CCCNC(=N)N)C(=O)NCC(=O)O)C(C)C
[4]
  Activity: Active
[5]
  Activity: Active
[6]
  Activity: No effect
[7]
  Activity: inactive
[8]
  Activity: inactive
[9]
  Activity: Active
[10]
  Activity: No effect
[11]
  Activity: Dose-dependent-effect
[12]
  Activity: inactive
[13]
  Activity: inactive
[14]
  Activity: 17.7 mmol/L
[15]
  Activity: Active
[16]
  Activity: Active
[17]
  Activity: Active
[18]
  Activity: No effect
[19]
  Activity: inactive
[20]
  EC50: 9.24 nM
[21]
  Activity: Active
[22]
  inhibition: Active
[23]
  Activity: Active
[24]
  Activity: No effect
[25]
  Activity: Active
[26]
  Activity: inactive
[27]
  Activity: inactive
